Calls of active or inactive are those of the source. The rule behind the calls is not given here. Starred links: 1 amine or outer side, 2 acyl side, 3 side chain; linkers in the order of their positions; H or OH if unused. Residues, ends and D or L forms follow the SMILES beside them. *: point of attachment. Piperazinyl(4-RhodamineB) = CCN(CC)c1ccc2c(-c3ccccc3C(=O)N3CCN(*)CC3)c3ccc(=[N+](CC)CC)cc-3oc2c1; Suc = O=C(CCC(=O)[*:2])[*:1]
Tests used:
HeLa = assay: Cytotoxicity against human HeLa cells after 24 hrs by MTT assay; format: functional
How it was run: (§1)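 Cells grown at 37 °C with 5% CO2 and treated at about 50–70% confluence in serum-free medium for 24 h. Viability read by MTT and expressed as a percentage of untreated cells. Run in triplicate in at least three independent trials, reported as mean ± standard deviation.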

HT-22 [1] = assay: Aggregation property of the compound in mouse HT22 cells assessed as intracellular amyloid formation at 15 uM after 1 hr by thioflavin S/DAPI staining based fluorescence microscopic analysis; format: ADME, cell-based; conditions: ht-22, 1 h
How it was run: (§2)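 Cells treated with vehicle or 15 μM peptide for 1 h, fixed in 4% PFA for 20 min, stained with 0.005% (w/v) ThS in water for 10 min, washed three times with absolute ethanol, counterstained with DAPI, and imaged by epifluorescence microscopy.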

HT-22 [2] = assay: Aggregation property of the compound in mouse HT22 cells assessed as intracellular amyloid formation by thioflavin S/DAPI staining based fluorescence microscopic analysis; format: ADME, cell-based; how it was run: as §2
HT-22 [3] = assay: Induction of cell death in mouse HT22 cells at 7.5 uM after 3 hrs by thioflavin S/DAPI/propidium iodide staining based fluorescence microscopic analysis; format: functional
How it was run: (§3)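 Cells were given vehicle or 7.5 μM peptide for 3 h and stained live with 20 μg mL−1 propidium iodide for 10 min. They were then PBS-washed, fixed in 4% PFA, stained with 0.005% ThS for 10 min, ethanol-washed, counterstained with DAPI and imaged by fluorescence microscopy.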

MDA-MB-231 = assay: Cytotoxicity against human MDA-MB-231 cells after 24 hrs by MTT assay; format: functional; conditions: for EC50: MDA-MB-231, 24 h, read-out: ED50 (the source's name)
How it was run: (§4)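 Per well of a 48-well plate, 1.5 × 10^4 cells were seeded in medium with 10% FBS and grown for at least 24 h, then treated at about 50–60% confluence for 24 h. MTT was added for the final 3 h at 37 °C in the dark. Formazan was dissolved in DMSO and read at 595 nm, as % of untreated cells. Triplicate wells, at least three independent trials.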

MCF-10A = assay: Cytotoxicity against human MCF10A cells after 24 hrs by MTT assay; format: cell-based; how it was run: as §4
HT-22 [4] = assay: Cytotoxicity against mouse HT22 cells after 24 hrs in presence of lysosomal protease inhibitor bafilomycin A1 by MTT assay; format: functional, cell-based
HT-22 [5] = assay: Cytotoxicity against mouse HT22 cells after 24 hrs in presence of lysosomal protease inhibitor leupeptin by MTT assay; format: functional, cell-based
HT-22 [6] = assay: Cytotoxicity against mouse HT22 cells after 24 hrs in presence of lysosomal protease inhibitor ammonium chloride by MTT assay; format: functional, cell-based
[7] = Drug localization in nucleus of mouse HT22 cells assessed as punctate formation after 3 hrs by DAPI staining based fluorescence microscopic analysis; format: ADME, subcellular; conditions: ht-22, 3 h
How it was run: (§5)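 Rhodamine-labelled peptide (3.5 μM) was given for 3 h at 37 °C. Cells were washed with DMEM and PBS, fixed in 4% PFA for 20 min, nuclei stained with DAPI, and imaged by epifluorescence with 40× air or 60× oil objectives.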

[8] = Drug localization in cytosol of mouse HT22 cells assessed as punctate formation after 3 hrs by DAPI staining based fluorescence microscopic analysis; format: ADME, subcellular, HT-22; how it was run: as §5
[9] = Drug localization in nucleus of HEK293 cells assessed as punctate formation after 3 hrs by DAPI staining based fluorescence microscopic analysis; format: ADME, subcellular; conditions: human, hek293, 3 h; how it was run: as §5
[10] = Drug localization in cytosol of HEK293 cells assessed as punctate formation after 3 hrs by DAPI staining based fluorescence microscopic analysis; format: ADME, subcellular; conditions: human; how it was run: as §5
[11] = Drug localization in nucleus of human HeLa cells assessed as punctate formation after 3 hrs by DAPI staining based fluorescence microscopic analysis; format: ADME, subcellular; how it was run: as §5
[12] = Drug localization in cytosol of human HeLa cells assessed as punctate formation after 3 hrs by DAPI staining based fluorescence microscopic analysis; format: ADME, subcellular; how it was run: as §5
[13] = Drug uptake in mouse HT22 cells at 3.5 uM up to 3 hrs by DAPI staining based fluorescence microscopic analysis; format: ADME, cell-based; conditions: ht-22, 3 h
How it was run: (§6)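 HT-22 cells were incubated with 3.5 μM rhodamine-labelled peptide for 30 min, 3 h, 6 h and 24 h at 37 °C, then fixed in 4% PFA with DAPI nuclear stain. Per-cell fluorescence was taken as integrated density after background correction.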

[14] = Drug uptake in mouse HT22 cells at 3.5 uM after 6 to 24 hrs by DAPI staining based fluorescence microscopic analysis; format: ADME, cell-based; conditions: ht-22, 3.5 µM; how it was run: as §6
[15] = Drug localization in late endosomes/lysosomes of mouse Rh-Dextran-labelled HT22 cells at 7.5 uM after 2.5 hrs using fluorescent-labelled peptide by confocal microscopic analysis; format: ADME, subcellular, Late endosome/lysosome; conditions: ht-22, 2.5 h
HEK293 = assay: Cytotoxicity against HEK293 cells after 24 hrs by MTT assay; format: cell-based; conditions: human, hek293, 24 h; how it was run: as §1
HT-22 [16] = assay: Induction of cell death in mouse HT22 cells by thioflavin S/DAPI/propidium iodide staining based fluorescence microscopic analysis; format: functional; how it was run: as §3
HT-22 [17] = assay: Induction of endosomal/lysosomal membrane permeabilization in mouse HT22 cells at 15 uM measured after 1 hr by acridine orange dye based fluorescence microscopic analysis; format: functional
[18] = Drug localization in cytosol of mouse Rh-Dextran-labelled HT22 cells at 7.5 uM after 2.5 hrs using fluorescent-labelled peptide by confocal microscopic analysis; format: ADME, subcellular, HT-22

Row | Compound | Activity (HeLa) | Activity (HT-22 [1]) | EC50 (MDA-MB-231) | Activity (MCF-10A) | Activity (HT-22 [4]) | Activity (HT-22 [5]) | Activity (HT-22 [6]) | also measured
1 | Ac-VQIVKKRRRRRRRRR-NH2 | Active | Not Active |  |  |  |  |  | 
2 | Ac-LAVLFLRRRRRRRRR-NH2 |  |  | 20 µM | Non-Toxic | Active | Active | Active | EC50 (HeLa; read-out: ED50 (the source's name)): 3 µM; Activity (HT-22 [2]): Active; Activity (HT-22 [3]): Active
3 | CC[C@H](C)[C@H](NC(=O)[C@H](CCC(N)=O)NC(=O)[C@@H](NC(=O)CCC(=O)N1CCN(C(=O)c2ccccc2-c2c3ccc(=[N+](CC)CC)cc-3oc3cc(N(CC)CC)ccc23)CC1)C(C)C)C(=O)N[C@H](C(=O)N[C@@H](Cc1ccc(O)cc1)C(=O)N[C@@H](CCCCN)C(=O)N[C@@H](CCCNC(=N)N)C(=O)N[C@@H](CCCNC(=N)N)C(=O)N[C@@H](CCCNC(=N)N)C(=O)N[C@@H](CCCNC(=N)N)C(=O)N[C@@H](CCCNC(=N)N)C(=O)N[C@@H](CCCNC(=N)N)C(=O)N[C@@H](CCCNC(=N)N)C(=O)N[C@@H](CCCNC(=N)N)C(=O)N[C@@H](CCCNC(=N)N)C(N)=O)C(C)C.[Cl-] ({Piperazinyl(4-RhodamineB)-Suc}-VQIVYKRRRRRRRRR-NH2) |  |  |  |  |  |  |  | Drug uptake [7]: Active; Drug uptake [8]: Active; Drug uptake [9]: Active; Drug uptake [10]: Active; Drug uptake [11]: Active; Drug uptake [12]: Active; Drug uptake [13]: Active; Drug uptake [14]: Not Active; Drug uptake [15]: Active
4 | Ac-VQIVYKRRRRRRRRR-NH2 | Active | Active | 5 µM | Non-Toxic | inactive | inactive | inactive | Activity (HEK293): Non-Toxic; Activity (HT-22 [16]): Active; Activity (HT-22 [17]): Active; Drug uptake [18]: Active
5 | Ac-VQIVYK-NH2 | Active | Not Active |  | Non-Toxic |  |  |  | Activity (MDA-MB-231): inactive
6 | Ac-LAVLFL-NH2 | Active |  |  |  |  |  |  | 

— ChEMBL document CHEMBL4325821, “Novel cell-penetrating-amyloid peptide conjugates preferentially kill cancer cells” (Medchemcomm, 2018)
